This is an account of results in ChEMBL document CHEMBL2203189, “Synthesis and pharmacology of 1-alkyl-3-(1-naphthoyl)indoles: steric and electronic effects of 4- and 8-halogenated naphthoyl substituents” (Bioorg Med Chem, 2012).

Active and inactive are the calls of the source.

The species entered for assay [1] is Mus musculus. Kind of assay: Induction of catalepsy in mouse by ring immobility test. It counts as functional.
Assay [2] relates to Mus musculus. Kind of assay: Locomotor activity in iv dosed Harlan ICR mouse from 5 to 15 mins by spontaneous locomotor activity test. It counts as functional.
The species named for a further assay is Homo sapiens. The experiment in a line: Selectivity ratio of Ki for human CB1 receptor to Ki for human CB2 receptor.
Assay [3] has as its system Mus musculus. The experiment in a line: Antinociceptive activity in iv dosed Harlan ICR mouse assessed as latency to heat-induced tail flicking at 20 mins. Type of assay: functional. Put shortly: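 Male ICR mice, 18–25 g, n = 6 per dose. Multiple doses iv by tail vein in emulphor–ethanol–saline 1:1:18. Tail-flick latency at 20 min, 10 s cutoff, expressed as %MPE.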

For assay [4], the system named is Mus musculus. Kind of assay: Hypothermic activity in iv dosed Harlan ICR mouse assessed as change in rectal temperature at 30 mins. Type of assay: functional. The note with it: 0.5 h.
In assay [5] the test system is Mus musculus. Kind of assay: Antinociceptive activity in Harlan ICR mouse assessed as latency to heat-induced tail flicking at 74 umol/kg, iv at 20 mins relative to control. Type of assay: functional.
Assay [6] concerns the target T1, Cannabinoid receptor 1 (Homo sapiens, UniProt P21554). The experiment in a line: Displacement of [3H]CP55940 from human CB1 receptor expressed in HEK293 cells after 1 hr by liquid scintillation spectrophotometry. Type of assay: cell-based. A digest of the protocol: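 Membranes (50 µg) from HEK-293 cells stably expressing human CB1, cultured in DMEM/10% FBS. Incubated with 0.5 nM [3H]CP55,940 and test compound at 1 nM–10 µM in buffer with BSA (5 mg/mL), 1 h at 30 °C. Nonspecific binding defined with excess unlabelled CP55,940. Filtered through GF/B, then scintillation counting.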

Another assay addresses Cannabinoid receptor 2 (Homo sapiens, UniProt P34972). The experiment in a line: Displacement of [3H]CP55940 from human CB2 receptor expressed in CHO cells after 1 hr by liquid scintillation spectrophotometry. Type of assay: cell-based. Put shortly:
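Membranes (50 µg) from CHO cells stably expressing human CB2, cultured in DMEM/10% fetal calf serum. Incubated with 0.5 nM [3H]CP55,940 and test compound at 1 nM–10 µM with BSA (5 mg/mL), 1 h at 30 °C. Nonspecific binding defined with excess unlabelled CP55,940. GF/B filtration, then scintillation counting.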

Assay [7] has as its system Mus musculus. The experiment in a line: Locomotor activity in Harlan ICR mouse assessed as inhibition of activity level at 74 umol/kg, iv from 5 to 15 mins by spontaneous locomotor activity test relative to vehicle treated control. It counts as functional. Put shortly: (§1)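 Male ICR mice, n = 6 per dose, single probe dose iv in emulphor–ethanol–saline 1:1:18. Photocell beam interruptions recorded over 10 min, at 5–15 min after dosing. Result given as % inhibition relative to the vehicle group.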

The subject of assay [8] is Mus musculus. Kind of assay: Hypothermic activity in Harlan ICR mouse assessed as change in rectal temperature at 74 umol/kg, iv at 30 mins. Type of assay: functional. A digest of the protocol:
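Male ICR mice, n = 6 per dose. Single probe dose iv in emulphor–ethanol–saline 1:1:18. Rectal temperature taken with a thermistor probe at 25 mm depth before dosing and at 30 min. Result given as change from pre-injection value (°C).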

Assay [9] relates to Mus musculus. The experiment in a line: Hypothermic activity in Harlan ICR mouse assessed as change in rectal temperature at […], iv at 30 mins. Type of assay: functional.
The test system of assay [10] is Mus musculus. The experiment in a line: Locomotor activity in Harlan ICR mouse assessed as inhibition of activity level at […], iv from 5 to 15 mins by spontaneous locomotor activity test relative to vehicle treated control. Type of assay: functional.
The test system of assay [11] is Mus musculus. The experiment in a line: Antinociceptive activity in Harlan ICR mouse assessed as latency to heat-induced tail flicking at […], iv at 20 mins relative to control. Type of assay: functional.
The test system of assay [12] is Mus musculus. The experiment in a line: Induction of catalepsy in Harlan ICR mouse at […], iv at 40 mins measured for 5 mins by ring immobility test. It counts as functional.
Assay [13] deals with Mus musculus. The experiment in a line: Locomotor activity in Harlan ICR mouse assessed as inhibition of activity level at 66 umol/kg, iv from 5 to 15 mins by spontaneous locomotor activity test relative to vehicle treated control. Type of assay: functional. Put shortly:
as §1

The subject of assay [14] is Mus musculus. Kind of assay: Hypothermic activity in Harlan ICR mouse assessed as change in rectal temperature at 30 mg/kg, iv at 30 mins in the presence of rimonabant. It counts as functional, organism-based. Also noted: dose 30 mg/kg.
Assay [15] has as its system Mus musculus. The experiment in a line: Antinociceptive activity in Harlan ICR mouse assessed as latency to heat-induced tail flicking at 30 mg/kg, iv at 20 mins in the presence of rimonabant. It counts as functional, organism-based. Also noted: dose 30 mg/kg.
The subject of assay [16] is Mus musculus. Kind of assay: Induction of catalepsy in iv dosed Harlan ICR mouse at 40 mins measured for 5 mins by ring immobility test. Type of assay: functional.
In assay [17] the target is T1, Cannabinoid receptor 1. Kind of assay: Activation of human CB1 receptor expressed in HEK293 cells assessed as [35S]GTPgamma binding after 90 mins by liquid scintillation spectrophotometry relative to CP55940. Type of assay: functional, cell-based. A digest of the protocol: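 Membranes from HEK-293 cells stably expressing human CB1, pelleted at 50,000g and taken up in Tris-HCl pH 7.4 with MgCl2, EGTA and NaCl. 10 µg protein with BSA, 20 µM GDP, 0.1 nM [35S]GTPγS and graded test concentrations, 90 min at 30 °C. 2 µM CP55,940 run as internal standard; basal without agonist, nonspecific with 10 µM GTPγS. Filtration, then scintillation counting.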

Assay [18] has as its system Mus musculus. The experiment in a line: Locomotor activity in Harlan ICR mouse at 30 mg/kg, iv from 5 to 15 mins by spontaneous locomotor activity test in the presence of rimonabant. It counts as functional, organism-based. Further details: dose 30 mg/kg.
Assay [19] deals with Mus musculus. The experiment in a line: Induction of catalepsy in Harlan ICR mouse at 30 mg/kg, iv 40 mins measured for 5 mins by ring immobility test in the presence of rimonabant. Type of assay: functional, organism-based. Further details: dose 30 mg/kg.

Cannabinoid receptor 2, sequence (P34972 whole entry): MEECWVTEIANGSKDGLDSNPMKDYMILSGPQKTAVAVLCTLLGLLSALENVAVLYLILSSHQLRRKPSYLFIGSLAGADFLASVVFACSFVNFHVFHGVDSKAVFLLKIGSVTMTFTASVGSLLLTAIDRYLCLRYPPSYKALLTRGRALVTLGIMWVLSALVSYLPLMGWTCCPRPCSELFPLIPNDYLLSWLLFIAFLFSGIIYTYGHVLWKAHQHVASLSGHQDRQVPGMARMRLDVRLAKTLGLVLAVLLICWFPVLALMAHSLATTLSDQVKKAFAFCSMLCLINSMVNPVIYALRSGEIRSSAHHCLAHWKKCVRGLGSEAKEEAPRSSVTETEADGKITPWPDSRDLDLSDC
T1 sequence (P21554 whole entry): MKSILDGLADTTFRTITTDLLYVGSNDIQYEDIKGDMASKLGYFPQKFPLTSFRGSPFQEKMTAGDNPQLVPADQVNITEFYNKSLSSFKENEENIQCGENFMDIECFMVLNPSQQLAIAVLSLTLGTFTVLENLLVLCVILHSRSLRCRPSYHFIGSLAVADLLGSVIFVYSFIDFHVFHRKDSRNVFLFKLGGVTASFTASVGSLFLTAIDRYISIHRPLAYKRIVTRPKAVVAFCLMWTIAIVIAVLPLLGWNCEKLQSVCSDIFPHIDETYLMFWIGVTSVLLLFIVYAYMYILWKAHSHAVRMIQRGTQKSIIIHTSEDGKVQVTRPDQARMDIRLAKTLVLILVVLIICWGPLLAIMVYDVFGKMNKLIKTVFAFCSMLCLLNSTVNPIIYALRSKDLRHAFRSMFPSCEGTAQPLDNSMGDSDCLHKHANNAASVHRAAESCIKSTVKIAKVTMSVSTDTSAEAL

In the case of `CCCCCn1cc(C(=O)c2cccc3ccccc23)c2ccccc21`, the ED50 in the assay filed under Mus musculus [1] stood at 3 µmol/kg; in the assay on Mus musculus [2], 0.44 µmol/kg; in the assay on Mus musculus [3], 0.09 µmol/kg; with Mus musculus [4], 1.7 µmol/kg. In the assay listed under Homo sapiens, the Ratio Ki is 3.2.

Regarding `CCCn1c(C)c(C(=O)c2cccc3ccccc23)c2ccccc21`, the ED50 in the assay listed under Mus musculus [1] came to 87.2 µmol/kg; in the assay with Mus musculus [2], 18.7 µmol/kg; in the assay on Mus musculus [3], 84.7 µmol/kg; in the assay with Mus musculus [4], 99.1 µmol/kg.

For `CCCn1c(C)c(C(=O)c2ccc(Br)c3ccccc23)c2ccccc21`, the Activity was 96% in the assay on Mus musculus [5] and -5% with Mus musculus [8]. Moreover, the Ki stood at 373 nM at Cannabinoid receptor 1 [6] and 31 nM on Cannabinoid receptor 2. Besides, the Ratio Ki in the assay listed under Homo sapiens was 12. Further, the inhibition in vivo at 74 µmol/kg in the assay on Mus musculus [7] is 80%.

On to `CCCn1cc(C(=O)c2ccc(I)c3ccccc23)c2ccccc21`, for which the Ki at Cannabinoid receptor 1 [6] was determined as 140 nM; at Cannabinoid receptor 2 it was 6.6 nM. Moreover, the Activity was -1.7% in the assay on Mus musculus [9], 26% with Mus musculus [11] and 2% in the assay on Mus musculus [12]. Besides, the inhibition in vivo at […] in the assay on Mus musculus [10] turned out to be 10%. The Ratio Ki in the assay filed under Homo sapiens worked out at 21.

With `CCCn1c(C)c(C(=O)c2cccc3cccc(I)c23)c2ccccc21`, the Ki was 4290 nM at Cannabinoid receptor 1 [6] and 536 nM at Cannabinoid receptor 2. In the assay filed under Homo sapiens, the Ratio Ki was 8. Besides, the inhibition result in the assay on Mus musculus [13] is “inactive”.

Consider `CCCn1c(C)c(C(=O)c2ccc(F)c3ccccc23)c2ccccc21`, for which the outcome in the assay on Mus musculus [14], with Mus musculus [15], with Mus musculus [18] and in the assay with Mus musculus [19] was inactive. Moreover, the Ki came to 530 nM at Cannabinoid receptor 1 [6] and 38 nM on Cannabinoid receptor 2. Also, the ED50 came to 23.2 µmol/kg in the assay with Mus musculus [16], 9.6 µmol/kg with Mus musculus [2], 11.9 µmol/kg in the assay with Mus musculus [3] and 30.1 µmol/kg in the assay with Mus musculus [4]. Further, the Emax at Cannabinoid receptor 1 [17] was 59%. The Ratio Ki in the assay filed under Homo sapiens came to 14.

Take `CCCn1c(C)c(C(=O)c2cccc3cccc(Br)c23)c2ccccc21`: the Activity with Mus musculus [5] is recorded as 72%; in the assay on Mus musculus [8], -2.3%. For the same molecule, the values for the Ki at Cannabinoid receptor 1 [6] and at Cannabinoid receptor 2 were greater than 10000 nM and 278 nM, respectively. Further, the Ratio Ki in the assay filed under Homo sapiens is greater than 36. Further, the inhibition in vivo at 74 µmol/kg in the assay on Mus musculus [7] stood at 49%.
